Measured values reported in ChEMBL document CHEMBL3526089, “Selective mechanism-based inactivation of CYP3A4 by CYP3cide (PF-04981517) and its utility as an in vitro tool for delineating the relative roles of CYP3A4 versus CYP3A5 in the metabolism of drugs” (Drug Metab Dispos, 2012).

Tests used:
[1] = molecular target: CYP2C19 (Homo sapiens, UniProt P33261); test: Time dependent inhibition of human CYP2C19 S-mephenytoin 4'-hydroxylase activity assessed as decrease in enzyme activity at 100 uM preincubated for 30 mins by IC25-shift assay; assay type: ADME; settings: probe S-mephenytoin (4'-hydroxylation)
Chain of CYP2C19 (P33261 whole entry): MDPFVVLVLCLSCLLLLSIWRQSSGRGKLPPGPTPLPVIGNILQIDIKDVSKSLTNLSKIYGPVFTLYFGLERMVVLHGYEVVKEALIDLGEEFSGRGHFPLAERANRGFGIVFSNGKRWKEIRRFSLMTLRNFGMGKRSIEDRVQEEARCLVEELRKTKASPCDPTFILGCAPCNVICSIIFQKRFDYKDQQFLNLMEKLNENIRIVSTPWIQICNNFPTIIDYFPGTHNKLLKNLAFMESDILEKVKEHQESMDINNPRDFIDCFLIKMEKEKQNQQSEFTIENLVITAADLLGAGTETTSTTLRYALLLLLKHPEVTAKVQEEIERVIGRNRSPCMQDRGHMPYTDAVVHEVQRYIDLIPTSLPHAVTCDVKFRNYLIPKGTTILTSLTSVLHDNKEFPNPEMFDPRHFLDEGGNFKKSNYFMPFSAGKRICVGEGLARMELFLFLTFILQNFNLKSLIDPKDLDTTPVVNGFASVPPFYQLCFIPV
Procedure, shortened: (§1)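 IC25-shift assay. Pooled HLMs or recombinant CYP3A4/3A5/3A7 were preincubated 30 min at 37°C with CYP3cide, with or without NADPH (1.3 mM) (N=2). Mixture diluted 10-fold into probe substrate (~KM) at 37°C. Metabolites analysed by LC/MS/MS. Readout: % decrease in activity vs control.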

[2] = molecular target: CYP2D6 (Homo sapiens, UniProt P10635); test: Time dependent inhibition of human CYP2D6 dextromethorphan O-demethylase activity assessed as decrease in enzyme activity at 100 uM preincubated for 30 mins by IC25-shift assay; assay type: ADME; settings: probe dextromethorphan (O-demethylation); procedure, shortened: as §1
Chain of CYP2D6 (P10635 whole entry): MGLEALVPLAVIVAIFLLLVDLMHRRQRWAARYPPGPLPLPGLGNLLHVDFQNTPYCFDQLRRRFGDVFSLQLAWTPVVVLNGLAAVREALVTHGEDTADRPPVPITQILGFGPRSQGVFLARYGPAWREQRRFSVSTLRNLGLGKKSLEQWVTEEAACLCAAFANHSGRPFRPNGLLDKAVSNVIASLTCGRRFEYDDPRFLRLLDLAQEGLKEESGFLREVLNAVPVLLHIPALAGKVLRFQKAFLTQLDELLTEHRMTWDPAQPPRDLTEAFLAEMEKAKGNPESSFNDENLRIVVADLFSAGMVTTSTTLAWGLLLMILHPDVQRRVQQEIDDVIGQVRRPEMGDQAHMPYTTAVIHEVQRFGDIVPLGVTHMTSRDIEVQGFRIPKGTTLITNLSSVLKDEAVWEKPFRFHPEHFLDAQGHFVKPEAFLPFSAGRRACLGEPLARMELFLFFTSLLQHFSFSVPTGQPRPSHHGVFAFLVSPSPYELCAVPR

[3] = molecular target: CYP3A4 (Homo sapiens, UniProt P08684); test: Time dependent inhibition of testosterone 6beta-hydroxylase activity of human recombinant CYP3A4 in presence of human P450 oxidoreductase and b5 assessed as decrease in enzyme activity at 0.050 uM preincubated for 30 mins by IC25-shift assay; assay type: ADME; settings: recombinant CYP3A4 with human P450 oxidoreductase and b5, probe testosterone (6beta-hydroxylation); procedure, shortened: as §1
Chain of CYP3A4 (P08684 whole entry): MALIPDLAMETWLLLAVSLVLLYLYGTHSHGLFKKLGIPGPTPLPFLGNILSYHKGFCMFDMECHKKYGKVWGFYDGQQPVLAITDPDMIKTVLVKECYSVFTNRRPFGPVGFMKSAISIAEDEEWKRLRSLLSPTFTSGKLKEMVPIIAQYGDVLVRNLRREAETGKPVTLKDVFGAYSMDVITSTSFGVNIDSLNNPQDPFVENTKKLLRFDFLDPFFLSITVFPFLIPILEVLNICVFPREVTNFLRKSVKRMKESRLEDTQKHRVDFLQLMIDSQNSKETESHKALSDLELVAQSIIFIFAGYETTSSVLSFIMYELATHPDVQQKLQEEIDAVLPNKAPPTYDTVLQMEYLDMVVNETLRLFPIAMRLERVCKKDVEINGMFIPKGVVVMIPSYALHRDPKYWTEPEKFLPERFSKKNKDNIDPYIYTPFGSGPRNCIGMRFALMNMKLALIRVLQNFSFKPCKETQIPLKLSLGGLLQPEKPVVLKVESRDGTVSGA

[4] = molecular target: T1, Cytochrome P450 3A4 (Homo sapiens, UniProt P08684); test: Inhibition of midazolam 1'-hydroxylase activity of human recombinant CYP3A4 harboring human P450 oxidoreductase and b5 assessed as decrease in enzyme activity preincubated for 30 mins by LC-MS/MS analysis; assay type: ADME
T1 sequence (P08684 whole entry): as above
Procedure, shortened: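 Recombinant CYP3A4 with POR and cytochrome b5 was preincubated with inhibitor at 0.050 µM, with or without NADPH (1.3 mM), for 30 min at 37°C (N=2). The mixture was then diluted 10-fold into the probe substrate (about KM) at 37°C and analysed for metabolite. Results are percent decrease in activity versus control.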

[5] = molecular target: Cytochrome P450 1A2 (Homo sapiens, UniProt P05177); test: Reversible inhibition of human CYP1A2 phenacetin O-deethylase activity; assay type: ADME
Chain of Cytochrome P450 1A2 (P05177 whole entry, canonical isoform): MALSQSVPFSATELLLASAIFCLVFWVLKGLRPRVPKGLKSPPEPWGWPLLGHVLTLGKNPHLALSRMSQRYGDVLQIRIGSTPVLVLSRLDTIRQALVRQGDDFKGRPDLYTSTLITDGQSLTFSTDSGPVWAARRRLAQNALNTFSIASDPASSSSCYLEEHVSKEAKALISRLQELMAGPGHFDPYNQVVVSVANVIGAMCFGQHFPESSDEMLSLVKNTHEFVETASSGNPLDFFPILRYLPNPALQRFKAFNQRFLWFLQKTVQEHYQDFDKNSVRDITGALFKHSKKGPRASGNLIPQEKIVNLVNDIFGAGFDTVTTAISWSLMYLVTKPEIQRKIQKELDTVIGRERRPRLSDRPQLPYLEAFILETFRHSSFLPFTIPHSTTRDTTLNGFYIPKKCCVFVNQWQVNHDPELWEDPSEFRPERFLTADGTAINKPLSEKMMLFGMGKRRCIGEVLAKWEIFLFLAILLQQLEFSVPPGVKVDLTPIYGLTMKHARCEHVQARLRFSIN
Procedure, shortened: (§2)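 Reversible IC50 with pooled HLM or recombinant CYP3A7 (with POR and b5), protein 0.010–0.10 mg/ml depending on isoform. Probe substrate at its experimentally derived KM. Metabolite formation measured by LC/MS/MS. IC50 determinations run in duplicate.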

[6] = molecular target: Cytochrome P450 2B6 (Homo sapiens, UniProt P20813); test: Reversible inhibition of human CYP2B6 bupropion hydroxylase activity; assay type: ADME; procedure, shortened: as §2
Chain of Cytochrome P450 2B6 (P20813 whole entry): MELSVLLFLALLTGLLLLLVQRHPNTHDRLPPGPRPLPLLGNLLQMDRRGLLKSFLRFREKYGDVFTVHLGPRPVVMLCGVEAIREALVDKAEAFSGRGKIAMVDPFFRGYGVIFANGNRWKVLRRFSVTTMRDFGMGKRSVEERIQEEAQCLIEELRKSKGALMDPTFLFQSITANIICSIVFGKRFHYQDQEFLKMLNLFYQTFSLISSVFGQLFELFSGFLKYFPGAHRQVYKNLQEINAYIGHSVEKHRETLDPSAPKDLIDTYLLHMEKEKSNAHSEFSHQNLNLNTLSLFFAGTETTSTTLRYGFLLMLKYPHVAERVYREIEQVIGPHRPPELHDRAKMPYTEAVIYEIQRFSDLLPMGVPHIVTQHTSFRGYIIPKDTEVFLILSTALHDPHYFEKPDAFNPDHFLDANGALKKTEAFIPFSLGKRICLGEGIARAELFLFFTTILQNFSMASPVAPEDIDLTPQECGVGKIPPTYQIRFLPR

[7] = molecular target: Cytochrome P450 2C8 (Homo sapiens, UniProt P10632); test: Reversible inhibition of human CYP2C8 paclitaxel 6alpha-hydroxylase activity; assay type: ADME; procedure, shortened: as §2
Chain of Cytochrome P450 2C8 (P10632 whole entry): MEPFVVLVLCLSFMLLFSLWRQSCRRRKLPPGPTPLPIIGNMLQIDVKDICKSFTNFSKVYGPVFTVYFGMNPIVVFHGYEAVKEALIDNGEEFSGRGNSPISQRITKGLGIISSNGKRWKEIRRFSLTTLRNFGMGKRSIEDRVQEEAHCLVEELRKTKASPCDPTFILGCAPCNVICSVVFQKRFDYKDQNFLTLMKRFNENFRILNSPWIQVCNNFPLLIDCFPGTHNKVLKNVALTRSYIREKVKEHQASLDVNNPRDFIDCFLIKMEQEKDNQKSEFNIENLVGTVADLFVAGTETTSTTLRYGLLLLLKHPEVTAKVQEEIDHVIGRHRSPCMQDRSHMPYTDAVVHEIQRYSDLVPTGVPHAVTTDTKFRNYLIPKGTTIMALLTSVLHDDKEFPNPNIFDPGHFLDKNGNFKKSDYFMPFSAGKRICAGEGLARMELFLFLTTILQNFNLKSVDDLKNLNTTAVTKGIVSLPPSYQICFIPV

[8] = molecular target: Cytochrome P450 2C19 (Homo sapiens, UniProt P33261); test: Reversible inhibition of human CYP2C19 S-mephenytoin 4'-hydroxylase activity; assay type: ADME; procedure, shortened: as §2
Chain of Cytochrome P450 2C19 (P33261 whole entry): as the sequence (P33261 whole entry) above

[9] = molecular target: Cytochrome P450 2D6 (Homo sapiens, UniProt P10635); test: Reversible inhibition of human CYP2D6 dextromethorphan O-demethylase activity; assay type: ADME
Chain of Cytochrome P450 2D6 (P10635 whole entry): as the sequence (P10635 whole entry) above

[10] = molecular target: CYP3A (Homo sapiens, UniProt P08684+P20815+P24462+Q9HB55); test: Reversible inhibition of human CYP3A midazolam 1'-hydroxylase activity; assay type: ADME; settings: probe midazolam (1'-hydroxylation); procedure, shortened: as §2
[11] = molecular target: T2, Cytochrome P450 3A5 (Homo sapiens, UniProt P20815); test: Reversible inhibition of midazolam 1'-hydroxylase activity of human recombinant CYP3A5 harboring human P450 oxidoreductase and b5; assay type: ADME
Procedure, shortened: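 Recombinant CYP3A5 expressed in baculovirus, with P450 oxidoreductase and cytochrome b5 (P450:POR:b5 1:13:7). Enzyme at 0.010 mg/ml for midazolam 1'-hydroxylase and 0.020 mg/ml for testosterone 6β-hydroxylase. Each substrate at its experimentally derived KM. IC50 determined in duplicate.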
Target sequence in this assay (P20815 whole entry): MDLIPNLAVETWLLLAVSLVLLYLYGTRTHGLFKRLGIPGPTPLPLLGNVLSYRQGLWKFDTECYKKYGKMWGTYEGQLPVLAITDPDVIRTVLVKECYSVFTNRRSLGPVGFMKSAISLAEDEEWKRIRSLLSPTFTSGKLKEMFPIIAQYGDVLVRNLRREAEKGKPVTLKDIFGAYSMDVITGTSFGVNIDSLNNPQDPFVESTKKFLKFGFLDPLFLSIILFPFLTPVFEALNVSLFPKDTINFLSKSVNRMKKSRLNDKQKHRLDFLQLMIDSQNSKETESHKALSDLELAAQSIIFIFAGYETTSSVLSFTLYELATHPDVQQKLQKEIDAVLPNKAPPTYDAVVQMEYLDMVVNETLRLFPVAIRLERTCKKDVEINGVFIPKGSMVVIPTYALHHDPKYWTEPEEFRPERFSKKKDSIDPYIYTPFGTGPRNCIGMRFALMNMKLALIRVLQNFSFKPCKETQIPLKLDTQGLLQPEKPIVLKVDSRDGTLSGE

[12] = molecular target: CYP2C8 (Homo sapiens, UniProt P10632); test: Time dependent inhibition of human CYP2C8 paclitaxel 6alpha-hydroxylase activity assessed as decrease in enzyme activity at 100 uM preincubated for 30 mins by IC25-shift assay; assay type: ADME; settings: probe paclitaxel (6alpha-hydroxylation); procedure, shortened: as §1
Chain of CYP2C8 (P10632 whole entry): as the sequence (P10632 whole entry) above

[13] = molecular target: T1, Cytochrome P450 3A4; test: Inhibition of testosterone 6beta-hydroxylase activity of human recombinant CYP3A4 in presence of human P450 oxidoreductase and b5 assessed as decrease in enzyme activity preincubated for 30 mins by LC-MS/MS analysis; assay type: ADME
[14] = molecular target: T1, Cytochrome P450 3A4; test: (§3) Drug metabolism assessed as human recombinant CYP3A4 in presence of human P450 oxidoreductase and b5-mediated 1-((3S)-1-(1-methyl-3-(1-methyl-5-p-tolyl-1H-pyrazol-4-yl)-1H-pyrazolo[3,4-d]pyrimidin-4-yl)pyrrolidin-3-yl)-2,3,4,5-tetrahydropyridinium formation at 10 uM by HPLC-MS analysis in presence of NADPH; assay type: ADME; settings: recombinant enzyme
Procedure, shortened: (§4)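 Recombinant CYP3A4 or CYP3A5 (50 pmol/ml final) added, without preincubation, to 10 µM CYP3cide with NADPH (final 1 mM) in 100 mM phosphate pH 7.4. Trapping incubations also held 200 µM KCN or 5 mM GSH (final). Incubated 1 h at 37°C, quenched with acetonitrile, dried, reconstituted. Metabolites analysed by LC/Orbitrap ESI-MS.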

[15] = molecular target: T2, Cytochrome P450 3A5; test: as §3, with “human recombinant CYP3A5 in presence” for “human recombinant CYP3A4 in presence”, “presence of KCN and NADPH” for “presence of NADPH”; assay type: ADME; settings: recombinant enzyme; procedure, shortened: as §4
Target sequence in this assay (P20815 whole entry): as the sequence (P20815 whole entry) above

[16] = system: CYP3A5*1/*1; test: Time dependent inhibition of CYP3A5*1/*1 in human liver microsomes assessed as midazolam 1'-hydroxylase activity at 0.56 uM after 10 mins by dilution method; assay type: ADME; settings: liver microsomes (CYP3A5*1/*1 genotype), probe midazolam (1'-hydroxylation)
Procedure, shortened: (§5)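 Genotyped individual HLMs (0.1 mg/ml) preincubated at 37°C with CYP3cide (0–1.3 μM; 10 min in the two-donor study, 5 min in the 30-donor study), with or without 1.3 mM NADPH (N=3). Mixture diluted 20-fold into 23 μM midazolam for 6 min. 1'-OH-midazolam measured. Readout: % of vehicle/no-NADPH control activity.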

[17] = system: CYP3A5*1/*3; test: Time dependent inhibition of CYP3A5*1/*3 in human liver microsomes assessed as midazolam 1'-hydroxylase activity at 0.56 uM after 10 mins by dilution method; assay type: ADME; settings: human liver microsomes (CYP3A5*1/*3 genotype), probe midazolam (1'-hydroxylation)
[18] = system: CYP3A5*3/*3; test: Time dependent inhibition of CYP3A5*3/*3 in human liver microsomes assessed as midazolam 1'-hydroxylase activity at 0.56 uM after 10 mins by dilution method; assay type: ADME; settings: human liver microsomes (CYP3A5*3/*3 genotype), probe midazolam (1'-hydroxylation); procedure, shortened: as §5
[19] = molecular target: T2, Cytochrome P450 3A5; test: Drug metabolism assessed as human recombinant CYP3A5 in presence of human P450 oxidoreductase and b5-mediated 1-((3S)-1-(1-methyl-3-(1-methyl-5-p-tolyl-1H-pyrazol-4-yl)-1H-pyrazolo[3,4-d]pyrimidin-4-yl)pyrrolidin-3-yl)-2,3,4,5-tetrahydropyridinium formation at 10 uM by HPLC-MS analysis in presence of KCN and NADPH; settings: recombinant enzyme
Target sequence in this assay (P20815 whole entry, looked up): as the sequence (P20815 whole entry) above

inhibition at 30 min, 100 µM [1]: 0.79%
inhibition at 30 min, 100 µM [2]: 6%
inhibition at 30 min, 0.05 µM [3]: 74%
Ki [4]: 0.12 µM
IC50 [5]: 43 µM
IC50 [6]: 88 µM
IC50 [7]: 78 µM
IC50 [8]: 77 µM
IC50 [9]: 71 µM
IC50 [10]: 0.33 µM
IC50 [11]: 17 µM
inhibition at 30 min, 100 µM [12]: 13%
Ki [13]: 0.17 µM
Drug metabolism [14]: metabolite_detected
Drug metabolism [15]: metabolite_detected
inhibition at 10 min, 0.56 µM [16]: 0.4%
inhibition at 10 min, 0.56 µM [17]: 0.4%
inhibition at 10 min, 0.56 µM [18]: 0.4%
Drug metabolism [19]: metabolite_detected
Compound: Cc1ccc(-c2c(-c3nn(C)c4ncnc(N5CC[C@H](N6CCCCC6)C5)c34)cnn2C)cc1
